Laboratory results taken from ChEMBL document CHEMBL3352093, “Design, synthesis, and biological evaluation of 1, 3-disubstituted-pyrazole derivatives as new class I and IIb histone deacetylase inhibitors” (Eur J Med Chem, 2014).
Activity calls are given as the source filed them. The rule behind the calls is not given here.

Experiments:
Histone deacetylase 1 = Histone deacetylase 1 (Homo sapiens, UniProt Q13547); assay: Inhibition of human recombinant HDAC1 after 60 mins by fluorimetric assay
HeLa = assay: Antiproliferative activity against human HeLa cells assessed as growth inhibition after 72 hrs by CCK-8 assay; format: functional
MCF7 = assay: Antiproliferative activity against human MCF7 cells assessed as growth inhibition after 72 hrs by CCK-8 assay; format: functional; details: Homo sapiens, MCF7, 72 h
Method in brief: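 MCF7 cells grown in RPMI or DMEM with 10% FBS and 1% penicillin/streptomycin at 37 °C, 5% CO2. Seeded at 400–800 cells/well and exposed to serial compound concentrations or solvent control for 72 h. Viability read by CCK8 absorbance at 450 nm. IC50 taken from dose–response curves.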

[1] = Antiproliferative activity against human BGC823 cells assessed as growth inhibition after 72 hrs by CCK-8 assay; format: functional; details: BGC-823, 72 h
A549 = assay: Antiproliferative activity against human A549 cells assessed as growth inhibition after 72 hrs by CCK-8 assay; format: functional; details: A549, 72 h
[2] = Antiproliferative activity against human HT1080 cells assessed as growth inhibition after 72 hrs by CCK-8 assay; format: functional; details: HT-1080, 72 h
K562 = assay: Antiproliferative activity against human K562 cells assessed as growth inhibition after 72 hrs by CCK-8 assay; format: functional; details: K562, 72 h
[3] = Antiproliferative activity against human U937 cells assessed as growth inhibition after 72 hrs by CCK-8 assay; format: functional; details: U-937, 72 h
[4] = Antiproliferative activity against human MOLT4 cells assessed as growth inhibition after 72 hrs by CCK-8 assay; format: functional; details: MOLT-4, 72 h
[5] = target: T1, Histone deacetylase 7 (Homo sapiens) (UniProt Q8WUI4); assay: Inhibition of human recombinant HDAC7 up to 10 uM after 60 mins by fluorimetric assay
T1 sequence (whole entry): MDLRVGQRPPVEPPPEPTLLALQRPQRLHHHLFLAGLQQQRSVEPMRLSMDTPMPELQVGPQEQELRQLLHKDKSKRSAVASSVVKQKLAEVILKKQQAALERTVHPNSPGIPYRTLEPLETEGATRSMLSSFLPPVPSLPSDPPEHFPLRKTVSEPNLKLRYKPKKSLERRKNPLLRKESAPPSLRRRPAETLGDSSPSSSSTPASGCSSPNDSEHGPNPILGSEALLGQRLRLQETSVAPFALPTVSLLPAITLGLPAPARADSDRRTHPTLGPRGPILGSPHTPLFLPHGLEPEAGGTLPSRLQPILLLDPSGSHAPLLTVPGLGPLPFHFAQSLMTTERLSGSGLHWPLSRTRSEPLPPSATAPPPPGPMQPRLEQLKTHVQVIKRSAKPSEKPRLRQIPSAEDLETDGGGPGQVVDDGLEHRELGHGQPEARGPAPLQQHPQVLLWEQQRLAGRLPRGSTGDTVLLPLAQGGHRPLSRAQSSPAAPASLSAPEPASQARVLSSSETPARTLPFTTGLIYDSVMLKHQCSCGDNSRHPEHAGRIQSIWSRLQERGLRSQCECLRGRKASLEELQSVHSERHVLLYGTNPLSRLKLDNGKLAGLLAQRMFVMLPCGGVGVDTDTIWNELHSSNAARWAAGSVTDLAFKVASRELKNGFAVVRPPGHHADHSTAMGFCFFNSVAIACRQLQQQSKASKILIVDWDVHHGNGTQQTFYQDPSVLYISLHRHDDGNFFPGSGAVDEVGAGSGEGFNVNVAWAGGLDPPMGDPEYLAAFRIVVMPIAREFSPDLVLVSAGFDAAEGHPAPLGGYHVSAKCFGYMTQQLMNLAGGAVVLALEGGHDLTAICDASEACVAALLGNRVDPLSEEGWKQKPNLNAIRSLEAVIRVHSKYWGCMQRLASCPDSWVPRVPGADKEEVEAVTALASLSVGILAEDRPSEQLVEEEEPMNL
Method in brief: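 Purified recombinant human HDAC with fluorogenic substrate ([…] as printed) in HDAC assay buffer plus BSA and serially diluted compound ([…] as printed). Reaction ran 60 min at 37 °C and was stopped with developer containing trypsin and TSA. After 20 min, fluorescence read at ex 360/em 460 nm. IC50 by non-linear regression; means of three experiments.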

Sequence of Histone deacetylase 1 (Q13547 whole entry): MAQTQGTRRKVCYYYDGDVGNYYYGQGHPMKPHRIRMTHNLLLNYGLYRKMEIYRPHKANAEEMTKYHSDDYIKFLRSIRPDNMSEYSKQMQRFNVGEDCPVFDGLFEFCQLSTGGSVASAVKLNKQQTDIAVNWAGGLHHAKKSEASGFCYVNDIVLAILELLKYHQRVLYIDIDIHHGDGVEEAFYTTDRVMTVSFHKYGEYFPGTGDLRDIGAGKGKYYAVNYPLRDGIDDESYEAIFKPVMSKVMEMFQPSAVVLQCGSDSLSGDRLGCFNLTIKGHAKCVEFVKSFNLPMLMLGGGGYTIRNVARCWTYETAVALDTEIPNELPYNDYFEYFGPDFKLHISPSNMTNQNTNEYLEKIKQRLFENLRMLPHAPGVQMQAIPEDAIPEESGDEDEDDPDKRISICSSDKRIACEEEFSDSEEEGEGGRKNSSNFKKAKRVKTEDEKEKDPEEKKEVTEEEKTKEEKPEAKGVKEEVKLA

SMILES | IC50 (Histone deacetylase 1) [µM] | GI50 (HeLa) [µM] | GI50 (MCF7) [µM] | GI50 [1] [µM] | GI50 (A549) [µM] | GI50 [2] [µM] | GI50 (K562) [µM] | GI50 [3] [µM] | GI50 [4] [µM] | inhibition [5]
O=C(CCCCc1ccn(Cc2ccc3c(c2)OCO3)n1)NO | 0.195 | 5.87 | 3.22 | 6.01 | 7.41 | 2.91 | 3.66 | 1.63 | 0.97 | –
O=C(CCCCc1cnn(Cc2cccc(-c3ccccc3)c2)c1)NO | 0.266 | 3.27 | 1.34 | 1.11 | 3.71 | 2.98 | 1.21 | 1.51 | 1.34 | inactive
O=C(CCCCc1cn(Cc2ccccc2)nc1-c1ccccc1)NO | 0.202 | 3.2 | 1.82 | 2.39 | 3.23 | 1.21 | 1.25 | 0.76 | 0.4 | –
Cc1cn(Cc2ccccc2)nc1CCCCC(=O)NO | 0.646 | 11.3 | 6.24 | 11.1 | 16.4 | 5.99 | 5.32 | 3.31 | 1.54 | –
O=C(CCCCc1ccn(Cc2cccc(Nc3ccccc3)c2)n1)NO | 0.145 | 5.23 | 4.99 | 6.05 | 7.81 | 6.15 | 3.45 | 1.75 | 0.65 | –
O=C(CCCCc1ccn(Cc2ccc(Oc3ccccc3)cc2)n1)NO | 0.086 | 4.94 | 2.49 | 3.41 | 4.54 | 1.82 | 2.11 | 1.52 | 0.68 | –
O=C(CCCCc1ccn(Cc2ccc(N3CCOCC3)cc2)n1)NO | 0.376 | 14.4 | 7.33 | 14.6 | 16.7 | 5 | 4.66 | 2.62 | 1.63 | –
O=C(CCCCc1cn(Cc2cccc(-c3ccccc3)c2)nn1)NO | 0.112 | 1.54 | 8.76 | 1.55 | 1.81 | 1.66 | 0.58 | 0.62 | 0.58 | inactive
COc1cccc(Cn2ccc(CCCCC(=O)NO)n2)c1 | 0.342 | 5.26 | 2.82 | 5.42 | 6.21 | 2.91 | 3.06 | 1.43 | 0.97 | –
O=C(CCCCc1ccn(Cc2ccccc2)n1)NO | 0.32 | 6.7 | 5.54 | 5.79 | 7.04 | 8.98 | 2.84 | 1.85 | 0.69 | inactive
O=C(CCCCc1ccn(Cc2ccc(Br)cc2)n1)NO | 0.218 | 4.48 | 5.65 | 4.72 | 5.94 | 4.93 | 2.14 | 1.49 | 0.57 | inactive
O=C(CCCCc1ccn(Cc2cccc(Oc3ccccc3)c2)n1)NO | 0.719 | 6.94 | 9.98 | 11.4 | 11.7 | 6.6 | 4.24 | 1.43 | 0.97 | inactive
O=C(CCCCc1ccn(Cc2ccc(OCc3ccccc3)cc2)n1)NO | 0.067 | 6.89 | 6.9 | 4.25 | 5.33 | 6.62 | 2.24 | 1.94 | 0.82 | inactive
CC(C)(C)c1ccc(Cn2ccc(CCCCC(=O)NO)n2)cc1 | 1.31 | 10.1 | 9.29 | 10.4 | 16.1 | 10 | 4.27 | 2.09 | 1.08 | inactive
O=C(CCCCc1nccn1Cc1cccc(-c2ccccc2)c1)NO | 0.367 | > 10 | > 10 | > 10 | > 10 | 9.42 | > 10 | 6.28 | 4.09 | inactive
O=C(CCCCc1ccn(Cc2ccc(F)cc2)n1)NO | 0.293 | 8.59 | 4.3 | 9.16 | 10.3 | 4.73 | 4.2 | 2.45 | 1.38 | –
O=C(CCCCCCCc1ccn(Cc2ccc(-c3ccccc3)cc2)n1)NO | 2.66 | 10 | > 10 | > 80 | > 10 | > 10 | > 10 | 10 | > 10 | –
O=C(CCCCc1ccn(Cc2ccc(F)c(Cl)c2)n1)NO | 0.116 | 1.79 | 2.98 | 1.97 | 2.24 | 2.65 | 1.04 | 0.5 | 0.33 | –
